One compound from ChEMBL document CHEMBL4321879, “Novel Class of Colony-Stimulating Factor 1 Receptor Kinase Inhibitors Based on an o-Aminopyridyl Alkynyl Scaffold as Potential Treatment for Inflammatory Disorders” (J Med Chem, 2020) can be followed below.

In series [1] the target is Platelet-derived growth factor receptor alpha (Homo sapiens) (UniProt P16234). Nature of the series: Inhibition of recombinant human N-terminal His6-tagged PDGFRalpha (550 to end residues) expressed in baculovirus infected Sf21 insect cells at 10 nM using poly (Glu, Tyr)4:1 as substrate measured after 1 hr by ELISA relative to control. The gist of the method: (§1)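 ELISA kinase assay: recombinant kinase added to wells precoated with poly(Glu,Tyr)4:1 and incubated with compound in reaction buffer containing 5 μM ATP, 37 °C for 1 h; wells then washed before antibody detection.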
Chain of Platelet-derived growth factor receptor alpha (Homo sapiens) (P16234 whole entry): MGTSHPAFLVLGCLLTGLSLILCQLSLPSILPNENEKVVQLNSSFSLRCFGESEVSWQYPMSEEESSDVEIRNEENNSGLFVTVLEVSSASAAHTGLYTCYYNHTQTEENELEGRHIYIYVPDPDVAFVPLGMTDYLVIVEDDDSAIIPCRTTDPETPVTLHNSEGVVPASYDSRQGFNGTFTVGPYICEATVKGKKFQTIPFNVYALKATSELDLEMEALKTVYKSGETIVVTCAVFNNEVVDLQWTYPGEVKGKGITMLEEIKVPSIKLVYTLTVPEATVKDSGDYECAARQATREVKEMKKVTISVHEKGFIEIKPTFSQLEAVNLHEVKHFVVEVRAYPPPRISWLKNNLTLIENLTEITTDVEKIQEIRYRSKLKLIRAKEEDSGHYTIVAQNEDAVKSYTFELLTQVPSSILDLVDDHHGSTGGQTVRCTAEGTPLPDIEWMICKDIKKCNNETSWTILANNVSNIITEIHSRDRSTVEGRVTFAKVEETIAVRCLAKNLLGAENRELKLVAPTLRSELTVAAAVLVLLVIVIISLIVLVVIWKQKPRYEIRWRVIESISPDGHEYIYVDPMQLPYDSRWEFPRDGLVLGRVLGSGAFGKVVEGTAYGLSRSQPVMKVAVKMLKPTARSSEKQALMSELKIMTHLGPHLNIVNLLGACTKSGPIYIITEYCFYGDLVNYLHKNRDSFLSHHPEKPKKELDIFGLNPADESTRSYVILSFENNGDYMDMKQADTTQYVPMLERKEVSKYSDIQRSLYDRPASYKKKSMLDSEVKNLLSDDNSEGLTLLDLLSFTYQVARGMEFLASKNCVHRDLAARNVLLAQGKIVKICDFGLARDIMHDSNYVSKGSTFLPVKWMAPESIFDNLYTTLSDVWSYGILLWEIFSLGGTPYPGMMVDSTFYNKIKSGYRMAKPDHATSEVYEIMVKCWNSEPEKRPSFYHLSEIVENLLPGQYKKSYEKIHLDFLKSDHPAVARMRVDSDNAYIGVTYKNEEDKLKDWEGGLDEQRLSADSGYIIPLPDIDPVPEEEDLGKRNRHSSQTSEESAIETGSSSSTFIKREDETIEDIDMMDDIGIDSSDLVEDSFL
On the technique in general: An ELISA detects its analyte on a solid surface through an enzyme-linked reagent.

The target in series [2] is Tyrosine-protein kinase ABL1 (Homo sapiens) (UniProt P00519). Nature of the series: Inhibition of recombinant human N-terminal His6-tagged Abl (27 to end residues) expressed in baculovirus infected Sf21 insect cells at 100 nM using poly (Glu, Tyr)4:1 as substrate measured after 1 hr by ELISA relative to control. The gist of the method: (§2)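 Recombinant kinase was incubated with compound in reaction buffer containing 5 μM ATP, in wells precoated with poly(Glu,Tyr) 4:1, for 1 h at 37 °C. Phosphorylation was detected by ELISA.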

Series [3] has as its target Proto-oncogene tyrosine-protein kinase receptor Ret (Homo sapiens) (UniProt P07949). In words: Inhibition of recombinant human N-terminal GST-tagged RET (658 to end residues) expressed in baculovirus infected Sf21 insect cells at 10 nM using poly (Glu, Tyr)4:1 as substrate measured after 1 hr by ELISA relative to control. The gist of the method:
as §2

For series [4], the target named is Tyrosine-protein kinase BTK (Homo sapiens) (UniProt Q06187). In words: Inhibition of recombinant human full-length N-terminal His6-tagged BTK expressed in baculovirus infected Sf21 insect cells at 100 nM using poly (Glu, Tyr)4:1 as substrate measured after 1 hr by ELISA relative to control. The gist of the method: as §1
For series [5], the target named is Receptor tyrosine-protein kinase erbB-4 (Homo sapiens) (UniProt Q15303). In words: Inhibition of recombinant human N-terminal His6-tagged Erbb4 (706 to 991 residues) expressed in baculovirus infected Sf21 insect cells at 1000 nM using poly (Glu, Tyr)4:1 as substrate measured after 1 hr by ELISA relative to control. The gist of the method: as §2
Chain of Receptor tyrosine-protein kinase erbB-4 (Homo sapiens) (Q15303 whole entry, the tested form may be a part): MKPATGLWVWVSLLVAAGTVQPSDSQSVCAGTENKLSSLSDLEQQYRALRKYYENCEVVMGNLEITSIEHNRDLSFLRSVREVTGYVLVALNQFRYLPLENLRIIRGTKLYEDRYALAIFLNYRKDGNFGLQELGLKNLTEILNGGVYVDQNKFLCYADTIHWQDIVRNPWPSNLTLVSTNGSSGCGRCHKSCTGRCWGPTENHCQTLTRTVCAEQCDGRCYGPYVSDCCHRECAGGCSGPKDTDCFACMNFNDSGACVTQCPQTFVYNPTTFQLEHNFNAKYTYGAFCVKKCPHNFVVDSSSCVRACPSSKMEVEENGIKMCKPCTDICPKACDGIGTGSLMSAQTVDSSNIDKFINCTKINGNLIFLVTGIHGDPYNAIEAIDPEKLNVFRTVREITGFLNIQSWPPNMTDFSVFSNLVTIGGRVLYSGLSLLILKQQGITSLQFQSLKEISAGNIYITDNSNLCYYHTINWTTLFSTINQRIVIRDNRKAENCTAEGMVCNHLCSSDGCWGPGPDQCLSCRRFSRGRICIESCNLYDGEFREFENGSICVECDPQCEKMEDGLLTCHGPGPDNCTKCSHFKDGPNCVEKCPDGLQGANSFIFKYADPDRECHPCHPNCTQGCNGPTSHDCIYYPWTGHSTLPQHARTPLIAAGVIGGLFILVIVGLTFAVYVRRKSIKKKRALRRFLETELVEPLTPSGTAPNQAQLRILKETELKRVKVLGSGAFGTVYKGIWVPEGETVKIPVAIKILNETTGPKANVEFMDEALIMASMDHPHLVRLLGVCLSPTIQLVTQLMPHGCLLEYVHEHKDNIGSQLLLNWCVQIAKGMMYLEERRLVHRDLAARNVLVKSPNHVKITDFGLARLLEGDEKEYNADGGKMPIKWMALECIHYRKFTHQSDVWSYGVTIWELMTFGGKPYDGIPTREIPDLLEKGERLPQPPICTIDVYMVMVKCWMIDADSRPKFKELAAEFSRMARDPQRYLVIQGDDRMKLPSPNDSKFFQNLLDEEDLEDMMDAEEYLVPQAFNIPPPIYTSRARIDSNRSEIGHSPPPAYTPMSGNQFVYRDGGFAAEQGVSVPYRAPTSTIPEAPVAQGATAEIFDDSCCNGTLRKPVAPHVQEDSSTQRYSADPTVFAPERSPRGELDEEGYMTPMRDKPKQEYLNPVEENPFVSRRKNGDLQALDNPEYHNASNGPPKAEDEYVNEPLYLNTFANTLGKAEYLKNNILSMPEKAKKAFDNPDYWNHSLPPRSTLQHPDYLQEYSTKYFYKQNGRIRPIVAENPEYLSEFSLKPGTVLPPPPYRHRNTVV
Series [6] addresses Platelet-derived growth factor receptor alpha (Homo sapiens) (UniProt P16234). In words: Inhibition of recombinant human N-terminal His6-tagged PDGFRalpha (550 to end residues) expressed in baculovirus infected Sf21 insect cells at 1000 nM using poly (Glu, Tyr)4:1 as substrate measured after 1 hr by ELISA relative to control. The gist of the method:
as §1

The target of series [7] is Fibroblast growth factor receptor 4 (Homo sapiens, UniProt P22455). In words: Inhibition of recombinant human N-terminal His6-tagged FGFR4 (442 to 755 residues) expressed in baculovirus infected Sf21 insect cells at 1000 nM using poly (Glu, Tyr)4:1 as substrate measured after 1 hr by ELISA relative to control. The gist of the method:
as §1

Series [8] can be described thus: Oral bioavailability in Sprague-Dawley rat at 5 mg/kg administered via gavage by LC-MS/MS analysis. The series is classed as ADME, organism-based. To be noted: in vivo. The gist of the method:
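Male SD rats (n = 3 per route), fasted 12 h; 5 mg/kg oral gavage (DMSO/HPMC 5/95) versus 2 mg/kg iv (DMSO/EtOH/PEG300/saline). Plasma sampled 15–1440 min, LC–MS/MS; F = AUC0–∞(oral)/AUC0–∞(iv) × dose(iv)/dose(oral) × 100%.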

Series [9] deals with Fibroblast growth factor receptor 3 (Homo sapiens, UniProt P22607). Nature of the series: Inhibition of recombinant human N-terminal His6-tagged FGFR3 (447 to 761 residues) expressed in baculovirus infected Sf21 insect cells at 100 nM using poly (Glu, Tyr)4:1 as substrate measured after 1 hr by ELISA relative to control. The gist of the method:
as §2

The test system of series [10] is RAW264.7. Nature of the series: Antiinflammatory activity in mouse RAW264.7 cells assessed as reduction in LPS-induced TNFalpha release measured after 24 hrs by ELISA. The class given is functional, cell-based. To be noted: RAW264.7, 24 h. The gist of the method:
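RAW264.7 cells in DMEM with 10% FBS and 0.125% DMSO were incubated with compound, then primed with LPS 1 μg/mL for 24 h. Supernatant TNF-α and IL-6 measured by mouse ELISA. IC50 from log(inhibitor) versus normalized response nonlinear fit.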

Series [11] can be described thus: Elimination half life in Sprague-Dawley rat at 5 mg/kg, po administered via gavage by LC-MS/MS analysis. The series is classed as ADME, organism-based. To be noted: in vivo, read-out: beta t1/2 (converted). The gist of the method:
(§3)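 Male SD rats (200 ± 20 g) were fasted 12 h with free access to water, n = 3 per group. One group received 2 mg/kg iv in DMSO/EtOH/PEG300/saline (5/5/40/50). The other received 5 mg/kg by oral gavage in DMSO/HPMC (5/95). Femoral-vein plasma was taken at 15–1440 min, methanol-precipitated with internal standard, and measured by LC–MS/MS. Noncompartmental analysis; AUC by trapezoidal method.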

In series [12] the target is Receptor tyrosine-protein kinase erbB-4 (Homo sapiens) (UniProt Q15303). Nature of the series: Inhibition of recombinant human N-terminal His6-tagged Erbb4 (706 to 991 residues) expressed in baculovirus infected Sf21 insect cells at 100 nM using poly (Glu, Tyr)4:1 as substrate measured after 1 hr by ELISA relative to control. The gist of the method:
as §2

The target in series [13] is Fibroblast growth factor receptor 2 (Homo sapiens, UniProt P21802). Nature of the series: Inhibition of recombinant human N-terminal His6-tagged FGFR2 (456 to 770 residues) expressed in baculovirus infected Sf21 insect cells at 1000 nM using poly (Glu, Tyr)4:1 as substrate measured after 1 hr by ELISA relative to control. The gist of the method:
as §2

In series [14] the target is Epidermal growth factor receptor (Homo sapiens) (UniProt P00533). In words: Inhibition of recombinant human N-terminal GST-tagged EGFR (696 to end residues) expressed in baculovirus infected Sf21 insect cells at 1000 nM using poly (Glu, Tyr)4:1 as substrate measured after 1 hr by ELISA relative to control. The gist of the method: as §2
Series [15] concerns the target FLT3 (Homo sapiens, UniProt P36888). In words: Inhibition of recombinant human N-terminal GST-tagged FLT3 (564 to end residues) expressed in Sf21 insect cells at 1000 nM using poly (Glu, Tyr)4:1 as substrate measured after 1 hr by ELISA relative to control. To be noted: probe poly (Glu, Tyr)4:1. The gist of the method:
as §2

Series [16] concerns the target Proto-oncogene tyrosine-protein kinase receptor Ret (Homo sapiens) (UniProt P07949). In words: Inhibition of recombinant human N-terminal GST-tagged RET (658 to end residues) expressed in baculovirus infected Sf21 insect cells at 100 nM using poly (Glu, Tyr)4:1 as substrate measured after 1 hr by ELISA relative to control. The gist of the method: as §2
Series [17] deals with Vascular endothelial growth factor receptor 2 (Homo sapiens) (UniProt P35968). In words: Inhibition of recombinant human VEGFR2 (D1-7) expressed in Spodoptera frugiperda insect cells at 10 nM using poly (Glu, Tyr)4:1 as substrate measured after 1 hr by ELISA relative to control. The gist of the method: as §1
Series [18] addresses Tyrosine-protein kinase ITK/TSK (Homo sapiens) (UniProt Q08881). In words: Inhibition of recombinant human N-terminal His6-tagged ITK (352 to 617 residues) expressed in baculovirus infected Sf21 insect cells at 1000 nM using poly (Glu, Tyr)4:1 as substrate measured after 1 hr by ELISA relative to control. The gist of the method: as §1
A short description of series [19]: AUC (0 to t) in Sprague-Dawley rat at 5 mg/kg, po administered via gavage by LC-MS/MS analysis. Particulars: in vivo. The class given is ADME, organism-based. The gist of the method:
as §3

Chain of Proto-oncogene tyrosine-protein kinase receptor Ret (Homo sapiens) (P07949 whole entry): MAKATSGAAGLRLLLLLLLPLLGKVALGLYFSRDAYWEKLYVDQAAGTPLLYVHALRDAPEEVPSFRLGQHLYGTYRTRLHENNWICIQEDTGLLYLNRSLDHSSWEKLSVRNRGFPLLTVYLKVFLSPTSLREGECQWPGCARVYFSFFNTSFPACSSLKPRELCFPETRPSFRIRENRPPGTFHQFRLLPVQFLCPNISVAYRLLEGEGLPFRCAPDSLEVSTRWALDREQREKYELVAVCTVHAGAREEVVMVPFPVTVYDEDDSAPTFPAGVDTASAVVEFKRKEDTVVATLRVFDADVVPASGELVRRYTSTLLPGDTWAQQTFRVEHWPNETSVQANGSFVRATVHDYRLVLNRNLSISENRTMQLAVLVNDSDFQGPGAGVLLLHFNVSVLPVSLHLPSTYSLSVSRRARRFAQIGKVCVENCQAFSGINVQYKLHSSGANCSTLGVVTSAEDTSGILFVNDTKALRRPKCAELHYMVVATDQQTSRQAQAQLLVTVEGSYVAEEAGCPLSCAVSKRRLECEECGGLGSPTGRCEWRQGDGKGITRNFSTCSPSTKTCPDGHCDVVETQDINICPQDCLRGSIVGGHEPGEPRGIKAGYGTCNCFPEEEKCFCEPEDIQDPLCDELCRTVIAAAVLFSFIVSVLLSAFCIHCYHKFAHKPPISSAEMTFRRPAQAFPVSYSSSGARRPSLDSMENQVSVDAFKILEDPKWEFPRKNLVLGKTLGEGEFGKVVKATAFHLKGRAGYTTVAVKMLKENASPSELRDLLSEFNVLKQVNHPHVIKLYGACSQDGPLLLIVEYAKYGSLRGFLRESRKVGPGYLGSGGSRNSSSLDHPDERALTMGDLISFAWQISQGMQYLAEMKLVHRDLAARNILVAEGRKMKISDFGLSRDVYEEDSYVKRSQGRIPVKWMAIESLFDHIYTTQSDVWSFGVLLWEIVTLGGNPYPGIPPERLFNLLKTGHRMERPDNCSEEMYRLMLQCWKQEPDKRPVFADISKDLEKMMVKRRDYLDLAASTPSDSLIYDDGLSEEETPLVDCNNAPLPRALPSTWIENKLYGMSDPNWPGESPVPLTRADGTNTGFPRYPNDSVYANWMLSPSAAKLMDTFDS
Chain of Fibroblast growth factor receptor 3 (P22607 23-806 limits assumed): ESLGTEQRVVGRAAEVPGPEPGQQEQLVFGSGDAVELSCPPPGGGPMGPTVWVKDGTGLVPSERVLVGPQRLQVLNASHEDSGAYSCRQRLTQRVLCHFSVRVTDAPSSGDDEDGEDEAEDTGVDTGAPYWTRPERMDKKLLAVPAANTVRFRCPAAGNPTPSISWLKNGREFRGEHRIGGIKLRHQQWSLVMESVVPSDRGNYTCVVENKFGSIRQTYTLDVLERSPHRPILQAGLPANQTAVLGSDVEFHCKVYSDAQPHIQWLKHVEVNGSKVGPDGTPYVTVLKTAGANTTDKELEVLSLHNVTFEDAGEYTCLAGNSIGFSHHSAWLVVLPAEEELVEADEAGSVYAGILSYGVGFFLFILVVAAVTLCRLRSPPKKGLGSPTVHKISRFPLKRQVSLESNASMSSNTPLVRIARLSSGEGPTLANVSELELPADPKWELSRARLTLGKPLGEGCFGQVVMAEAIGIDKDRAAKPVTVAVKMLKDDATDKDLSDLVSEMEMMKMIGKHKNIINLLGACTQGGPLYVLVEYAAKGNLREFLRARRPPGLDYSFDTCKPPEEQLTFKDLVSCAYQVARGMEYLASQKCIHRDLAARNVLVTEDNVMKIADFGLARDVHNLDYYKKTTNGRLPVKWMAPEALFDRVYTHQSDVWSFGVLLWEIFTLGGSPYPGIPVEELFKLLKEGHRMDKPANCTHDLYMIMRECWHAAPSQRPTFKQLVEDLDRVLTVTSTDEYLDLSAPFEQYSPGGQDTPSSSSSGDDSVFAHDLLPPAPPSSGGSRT
Chain of Fibroblast growth factor receptor 4 (P22455 22-802 limits assumed): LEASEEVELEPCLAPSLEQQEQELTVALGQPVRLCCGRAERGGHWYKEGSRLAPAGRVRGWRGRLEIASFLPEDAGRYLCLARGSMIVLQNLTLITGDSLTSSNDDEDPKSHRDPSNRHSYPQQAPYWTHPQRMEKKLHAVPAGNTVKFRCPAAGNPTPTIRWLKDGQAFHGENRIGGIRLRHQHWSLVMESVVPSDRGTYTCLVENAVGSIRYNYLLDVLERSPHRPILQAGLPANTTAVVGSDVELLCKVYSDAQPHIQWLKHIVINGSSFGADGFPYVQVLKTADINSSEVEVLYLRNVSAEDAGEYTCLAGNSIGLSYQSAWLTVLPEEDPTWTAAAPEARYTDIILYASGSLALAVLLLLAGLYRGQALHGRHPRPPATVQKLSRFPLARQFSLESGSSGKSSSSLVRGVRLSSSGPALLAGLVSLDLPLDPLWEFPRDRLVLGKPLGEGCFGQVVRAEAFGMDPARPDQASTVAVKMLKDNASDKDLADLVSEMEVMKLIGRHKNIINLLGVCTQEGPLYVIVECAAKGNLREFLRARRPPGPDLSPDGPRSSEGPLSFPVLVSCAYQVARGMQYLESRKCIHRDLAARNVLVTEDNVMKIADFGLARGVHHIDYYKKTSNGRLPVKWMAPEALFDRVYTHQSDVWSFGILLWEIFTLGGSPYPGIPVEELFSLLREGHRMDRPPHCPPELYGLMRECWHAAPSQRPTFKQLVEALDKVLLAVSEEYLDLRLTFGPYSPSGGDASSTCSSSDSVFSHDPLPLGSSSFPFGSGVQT

A word on the inhibition: it is how much of the control response was suppressed. A word on the bioavailability: it is the share of a dose that reaches the circulation, judged against a reference dose that is usually intravenous. Usually IC50 stands for the point on the concentration scale where inhibition reaches its midpoint. What is called AUC(0-t) is the area under the concentration-time curve up to a stated or last time point. A low value points to low exposure. For the compound `Cc1ccc(C(=O)Nc2ccc(Cl)cc2)cc1C#Cc1cc(-c2cnn(C)c2)cnc1N`, the inhibition in series [1] was 54.6%; in series [2] it was 82.1%; in series [3] it was 42.7%; in [4], 0%; in series [5] it was 1.6%; in series [6], 92.6%. The inhibition is 7.4% in series [7]; 0% in [9]; 6.6% in series [12]; 20.7% in series [13]; 0% in series [14]; 77.6% in [16]. For the same compound, the inhibition amounted to 23.2% in [17] and 7.4% in [18]. In [8], this compound came in with a bioavailability of 34.8%. Further, in series [10], the IC50 is 0.11 µM. The half-life in series [11] is 2.21 h. Besides, the inhibition at 1 h, 1 µM in series [15] is 5.9%. Moreover, in series [19], the AUC(0-t) is 634 ng·h/mL.
